Data published in ChEMBL document CHEMBL4368909, “Identification of Dihydrofuro[3,4- d]pyrimidine Derivatives as Novel HIV-1 Non-Nucleoside Reverse Transcriptase Inhibitors with Promising Antiviral Activities and Desirable Physicochemical Properties” (J Med Chem, 2019).

Columns and labels:
[1] = Selectivity ratio of CC50 for human TZM-bl cells to EC50 for HIV1 NL4-3 infected in human TZM-bl cells; assay type: toxicity, cell-based; details: read-out: Ratio CC50/EC50
In short: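 The selectivity index is CC50/EC50 in TZM-bl cells against NL4-3. […] The highest concentration tested was 125 ng/mL.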

[2] = tested on: Human immunodeficiency virus 1; test: Antiviral activity against HIV1 NL4-3 infected in human TZM-bl cells after 2 days by luciferase-bright glo assay; assay type: functional, organism-based; details: Human immunodeficiency virus 1, NL4-3, TZM-bl, 48 h
[3] = biological target: Human immunodeficiency virus type 1 reverse transcriptase (Human immunodeficiency virus 1, UniProt Q72547); test: Inhibition of recombinant HIV1 reverse transcriptase using (DIG)-dUTP and biotin-labeled dNTPs as substrate after 1 hr by ELISA
[4] = tested on: Human immunodeficiency virus 2; test: Antiviral activity against HIV2 ROD infected in human MT4 cells assessed as reduction in virus-induced cytopathic effect after 5 days by MTT assay; details: Human immunodeficiency virus 2, ISOLATE ROD, MT4, 120 h
[5] = tested on: Human immunodeficiency virus 1; test: Antiviral activity against wild type HIV1 3B infected in human MT4 cells assessed as reduction in virus-induced cytopathic effect after 5 days by MTT assay; assay type: functional, organism-based; details: Human immunodeficiency virus 1, 3B, MT4, 120 h
[6] = tested on: Human immunodeficiency virus 1; test: Antiviral activity against HIV1 RES056 infected in human MT4 cells assessed as reduction in virus-induced cytopathic effect after 5 days by MTT assay; assay type: functional, organism-based; details: Human immunodeficiency virus 1, RES056, MT4, 120 h
TZM = test: Cytotoxicity against human TZM-bl cells after 4 days by XTT assay; assay type: cell-based; details: 96 h
MT4 = test: Cytotoxicity against human MT4 cells after 5 days by MTT assay; assay type: cell-based; details: mt4, 120 h
[7] = Selectivity ratio of CC50 for human MT4 cells to EC50 for HIV1 RES056 infected in human MT4 cells; assay type: toxicity, cell-based; details: read-out: Ratio CC50/EC50
[8] = Selectivity ratio of CC50 for human MT4 cells to EC50 for HIV1 3B infected in human MT4 cells; assay type: toxicity, cell-based; details: read-out: Ratio CC50/EC50

SMILES	selectivity ratio [1]	EC50 [2]	IC50 [3]	EC50 [4]	EC50 [5]	EC50 [6]	CC50 (TZM)	CC50 (MT4)	selectivity ratio [7]	selectivity ratio [8]
Cc1cc(C#N)cc(C)c1Oc1nc(N[C@H]2CCN(Cc3ccncc3)C2)nc2ccsc12	16	16.7 nM								
Cc1cc(C#N)cc(C)c1Oc1nc(NC2CCN(Cc3ccc(C(N)=O)cc3)CC2)nc2c1CCC2			73 nM	139000 nM	6.1 nM	173 nM				
Cc1cc(C#N)cc(C)c1Oc1nc(N[C@H]2CCN(Cc3ccc(S(C)(=O)=O)cc3)C2)nc2ccsc12	4.6	50.7 nM					> 234 nM			
Cc1cc(C#N)cc(C)c1Oc1nc(N[C@@H]2CCN(Cc3ccncc3)C2)nc2ccsc12	17	16 nM					> 273 nM			
Cc1cc(C#N)cc(C)c1Oc1nc(NC2CCCN(Cc3ccc(C(N)=O)cc3)CC2)nc2ccsc12 (configuration not stated)	1	> 237 nM					> 237 nM			
Cc1cc(C#N)cc(C)c1Oc1nc(NC2CCN(Cc3ccc(NS(C)(=O)=O)cc3)CC2)nc2c1CSC2			140 nM	> 257000 nM	11.2 nM	5240 nM		> 257000 nM		
Cc1cc(C#N)cc(C)c1Oc1nc(NC2CCN(Cc3cccc(C(N)=O)c3)CC2)nc2c1CCCC2			101 nM	> 158000 nM	6.5 nM	3150 nM		158000 nM	50	24400
Cc1cc(C#N)cc(C)c1Oc1nc(NC2CCN(Cc3ccncc3)CC2)nc2c1SCC2			112 nM	15700 nM	2.6 nM	46 nM				
Cc1cc(C#N)cc(C)c1Oc1nc(NC2CN(Cc3cccc(C(N)=O)c3)C2)nc2ccsc12	29	8.95 nM					> 257 nM			
Cc1cc(C#N)cc(C)c1Oc1nc(NC2CCN(Cc3ccc(C(N)=O)cc3)CC2)nc2c1SCCC2				> 44300 nM	3 nM	93 nM		≥ 44300 nM		
Cc1cc(C#N)cc(C)c1Oc1nc(NC2CCN(Cc3ccc(S(C)(=O)=O)cc3)CC2)nc2c1SCCC2				> 3400 nM	3.9 nM	98.3 nM		≥ 3400 nM		
Cc1cc(C#N)cc(C)c1Oc1nc(N[C@@H]2CCN(Cc3ccc(S(C)(=O)=O)cc3)C2)nc2ccsc12	16	13.9 nM								
Cc1cc(C#N)cc(C)c1Oc1nc(NC2CCN(Cc3cccc(C(N)=O)c3)CC2)nc2c1COC2			91 nM	209000 nM	7.8 nM	1030 nM				
Cc1cc(C#N)cc(C)c1Oc1nc(NC2CCN(Cc3ccc(S(N)(=O)=O)cc3)CC2)nc2c1CSC2			410 nM	≥ 26700 nM	37.2 nM	734 nM		26600 nM	36	715
Cc1cc(C#N)cc(C)c1Oc1nc(NC2CCN(Cc3ccc([N+](=O)[O-])cc3)CC2)nc2c1CCCC2			94 nM	> 29100 nM	77.4 nM	6900 nM		29100 nM	4	376
Cc1cc(C#N)cc(C)c1Oc1nc(NC2CCCN(Cc3ccc(S(N)(=O)=O)cc3)CC2)nc2ccsc12 (configuration not stated)		2.2 nM					> 222 nM			
Cc1cc(C#N)cc(C)c1Oc1nc(N[C@@H]2CCN(Cc3ccc(S(N)(=O)=O)cc3)C2)nc2ccsc12	26	8.69 nM					> 233 nM			
Cc1cc(C#N)cc(C)c1Oc1nc(NC2CCN(Cc3cccc(C(N)=O)c3)CC2)nc2c1SCC2			94 nM	> 223000 nM	27.7 nM	629 nM				
Cc1cc(C#N)cc(C)c1Oc1nc(NC2CC3CCC(C2)N3Cc2ccc(C(N)=O)cc2)nc2ccsc12 (configuration not stated)	1	> 232 nM					> 232 nM			
Cc1cc(C#N)cc(C)c1Oc1nc(NC2CCN(Cc3ccc(S(N)(=O)=O)cc3)CC2)nc2c1CCCC2			84 nM	> 228000 nM	6 nM	667 nM		> 228000 nM		
Cc1cc(C#N)cc(C)c1Oc1nc(NC2CCN(Cc3ccc([N+](=O)[O-])cc3)CC2)nc2c1SCCC2				> 4000 nM	8.6 nM	604 nM		4000 nM	6.6	465
Cc1cc(C#N)cc(C)c1Oc1nc(N[C@@H]2CCN(Cc3cccc(C(N)=O)c3)C2)nc2ccsc12	6	41.3 nM								
Cc1cc(C#N)cc(C)c1Oc1nc(NC2CCCN(Cc3cccc(C(N)=O)c3)CC2)nc2ccsc12 (configuration not stated)	23	10.3 nM					> 237 nM			

SMILES	selectivity ratio [1]	EC50 [2]	IC50 [3]	EC50 [4]	EC50 [5]	EC50 [6]	CC50 (TZM)	CC50 (MT4)	selectivity ratio [7]	selectivity ratio [8]
Cc1cc(C#N)cc(C)c1Oc1nc(NC2CN(Cc3ccncc3)C2)nc2ccsc12	128	2.21 nM					> 282 nM			
Cc1cc(C#N)cc(C)c1Oc1nc(N[C@H]2CCN(Cc3ccc(S(N)(=O)=O)cc3)C2)nc2ccsc12	2.2	104 nM								
Cc1cc(C#N)cc(C)c1Oc1nc(NC2CC3CCC(C2)N3Cc2ccc(S(N)(=O)=O)cc2)nc2ccsc12 (configuration not stated)	1	> 217 nM					> 217 nM			
Cc1cc(C#N)cc(C)c1Oc1nc(N[C@H]2CCN(Cc3ccc(C(N)=O)cc3)C2)nc2ccsc12	4.5	55.7 nM					> 250 nM			
Cc1cc(C#N)cc(C)c1Oc1nc(NC2CCN(Cc3cccc(C(N)=O)c3)CC2)nc2c1CCC2			241 nM	> 205000 nM	2 nM	26800 nM		205000 nM	9	124000
Cc1cc(C#N)cc(C)c1Oc1nc(NC2CCN(Cc3ccc(S(C)(=O)=O)cc3)CC2)nc2c1CCCC2			89 nM	≥ 163000 nM	8 nM	66.1 nM		> 266000 nM		
Cc1cc(C#N)cc(C)c1Oc1nc(NC2CN(Cc3ccc(S(C)(=O)=O)cc3)C2)nc2ccsc12	1.1	207 nM					> 240 nM			
Cc1cc(C#N)cc(C)c1Oc1nc(NC2CN(Cc3ccc(C(N)=O)cc3)C2)nc2ccsc12	54	4.76 nM					> 257 nM			
Cc1cc(C#N)cc(C)c1Oc1nc(NC2CCN(Cc3ccc([N+](=O)[O-])cc3)CC2)nc2c1COC2			92 nM	> 11100 nM	7.4 nM	511 nM				
Cc1cc(C#N)cc(C)c1Oc1nc(NC2CCN(Cc3ccc([N+](=O)[O-])cc3)CC2)nc2c1CCC2			241 nM	> 8730 nM	14.5 nM	941 nM		8730 nM	9	599
Cc1cc(C#N)cc(C)c1Oc1nc(NC2CCN(Cc3ccc(C(N)=O)cc3)CC2)nc2c1CCCC2			51 nM	> 233000 nM	6 nM	291 nM		> 233000 nM		
Cc1cc(C#N)cc(C)c1Oc1nc(N[C@@H]2CCN(Cc3ccc(C(N)=O)cc3)C2)nc2ccsc12	24	10.4 nM								
Cc1cc(C#N)cc(C)c1Oc1nc(NC2CCN(Cc3ccc(S(C)(=O)=O)cc3)CC2)nc2c1SCC2			130 nM	13500 nM	5.9 nM	46.6 nM		11900 nM	257	2020
Cc1cc(C#N)cc(C)c1Oc1nc(NC2CC3CCC(C2)N3Cc2ccc(S(C)(=O)=O)cc2)nc2ccsc12 (configuration not stated)	1	> 217 nM					> 217 nM			
Cc1cc(C#N)cc(C)c1Oc1nc(NC2CCN(Cc3ccc([N+](=O)[O-])cc3)CC2)nc2c1SCC2			175 nM	> 6180 nM	8 nM	495 nM		6180 nM	12	770
Cc1cc(C#N)cc(C)c1Oc1nc(NC2CCCN(Cc3ccncc3)CC2)nc2ccsc12 (configuration not stated)	8	31.7 nM					> 257 nM			
Cc1cc(C#N)cc(C)c1Oc1nc(NC2CN(Cc3ccc(S(N)(=O)=O)cc3)C2)nc2ccsc12	53	4.53 nM					> 240 nM			
Cc1cc(C#N)cc(C)c1Oc1nc(NC2CC3CCC(C2)N3Cc2ccncc2)nc2ccsc12 (configuration not stated)	1	> 251 nM					> 251 nM			
Cc1cc(C#N)cc(C)c1Oc1nc(NC2CCN(Cc3ccncc3)CC2)nc2c1CCC2			73 nM	138000 nM	1.8 nM	54.7 nM		> 274000 nM		
Cc1cc(C#N)cc(C)c1Oc1nc(N[C@H]2CCN(Cc3cccc(C(N)=O)c3)C2)nc2ccsc12	1	> 250 nM					> 250 nM			
Cc1cc(C#N)cc(C)c1Oc1nc(NC2CC3CCC(C2)N3Cc2cccc(C(N)=O)c2)nc2ccsc12 (configuration not stated)	1	> 232 nM					> 232 nM			
Cc1cc(C#N)cc(C)c1Oc1nc(NC2CCCN(Cc3ccc(S(C)(=O)=O)cc3)CC2)nc2ccsc12 (configuration not stated)	22	9.98 nM					> 222 nM			
Cc1cc(C#N)cc(C)c1Oc1nc(NC2CCN(Cc3ccc(N)cc3)CC2)nc2c1CSC2			115 nM	108000 nM	8.4 nM	704 nM		> 257000 nM		
